Source: ChEMBL document CHEMBL2413001, “Exploring pyrimidine-substituted curcumin analogues: design, synthesis and effects on EGFR signaling” (Bioorg Med Chem, 2013)
One block for each compound: values may come before it. Active and inactive are the calls of the source. The rule behind the calls is not given here.

What was measured:
HT-29 [1] = assay: Cytotoxicity against human HT-29 cells assessed as growth inhibition after 48 hrs by resazurin assay; format: functional, cell-based; conditions: for IC50: HT-29, 48 h
Procedure, shortened: (§1)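 HCT116 or HT29 seeded at 2000 cells/well, grown 24 h, then given fresh complete McCoy's 5A (5% FBS, 0.1% DMSO final) containing serial compound concentrations for 48 h. Resazurin was added for 16 h and fluorescence read at ex 544/em 595 nm as a measure of living cells. IC50 was calculated by the Logit approach; values are mean ± SD.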

HCT-116 [2] = assay: Cytotoxicity against human HCT116 cells assessed as growth inhibition after 48 hrs by resazurin assay; format: functional, cell-based; conditions: for IC50: HCT-116, 48 h; procedure, shortened: as §1
HCT-116 [3] = assay: Induction of apoptosis in human HCT116 cells assessed as ratio of Bax to Bcl-2 expression at 5 uM after 72 hrs by Western blot analysis relative to control; format: functional
Procedure, shortened: (§2)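 HCT116 only, seeded at 8 × 10⁴ cells/ml in 15 cm dishes for 24 h, then treated for 72 h at 20 µM or at 5, 10 and 20 µM. Lysed in Triton lysis buffer (pH 7.5) with inhibitors, sonicated, and protein assayed by BCA. Western blots were developed by ECL. Band intensities were normalized to β-actin, as means of three independent experiments; the Bax/Bcl-2 ratio was expressed relative to untreated control.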

HCT-116 [4] = assay: Induction of apoptosis in human HCT116 cells assessed as ratio of Bax to Bcl-2 expression at 10 uM after 72 hrs by Western blot analysis relative to control; format: functional; procedure, shortened: as §2
HCT-116 [5] = assay: Induction of apoptosis in human HCT116 cells assessed as ratio of Bax to Bcl-2 expression at 20 uM after 72 hrs by Western blot analysis relative to control; format: functional; procedure, shortened: as §2
HCT-116 [6] = assay: Induction of apoptosis in human HCT116 cells assessed as increase in Bax expression after 72 hrs by Western blot analysis; format: functional, cell-based; procedure, shortened: as §2
HCT-116 [7] = assay: Induction of apoptosis in human HCT116 cells assessed as reduction in Bcl-2 expression after 72 hrs by Western blot analysis; format: functional, cell-based; procedure, shortened: as §2
HCT-116 [8] = assay: Induction of apoptosis in human HCT116 cells assessed as effect on HSP-90 expression after 72 hrs by Western blot analysis; format: functional, cell-based; procedure, shortened: as §2
HCT-116 [9] = assay: Induction of apoptosis in human HCT116 cells assessed as effect on HSP-70 expression after 72 hrs by Western blot analysis; format: functional, cell-based; procedure, shortened: as §2
HCT-116 [10] = assay: Induction of apoptosis in human HCT116 cells assessed as PARP cleavage after 72 hrs by Western blot analysis; format: functional, cell-based; procedure, shortened: as §2
HCT-116 [11] = assay: Induction of apoptosis in human HCT116 cells assessed as caspase-3 activation after 72 hrs by Western blot analysis; format: functional, cell-based; procedure, shortened: as §2
[12] = target: Epidermal growth factor receptor (Homo sapiens) (UniProt P00533); assay: Inhibition of EGFR signaling in human HCT116 cells assessed as effect on CDK4 expression at 5 to 20 uM after 24 hrs by Western blot analysis; format: cell-based; conditions: HCT-116
[13] = target: Epidermal growth factor receptor (Homo sapiens) (UniProt P00533); assay: Inhibition of EGFR signaling in human HCT116 cells assessed as inhibition of Rb expression after 24 hrs by Western blot analysis; format: cell-based; conditions: HCT-116
[14] = target: Epidermal growth factor receptor (Homo sapiens) (UniProt P00533); assay: Inhibition of EGFR signaling in human HCT116 cells assessed as effect on CDK2 expression at 5 to 20 uM after 24 hrs by Western blot analysis; format: cell-based; conditions: HCT-116
[15] = target: Epidermal growth factor receptor (Homo sapiens) (UniProt P00533); assay: Inhibition of EGFR signaling in human HCT116 cells assessed as inhibition of cyclin E1 expression after 24 hrs by Western blot analysis; format: cell-based; conditions: HCT-116
[16] = target: Epidermal growth factor receptor (Homo sapiens) (UniProt P00533); assay: Inhibition of EGFR signaling in human HCT116 cells assessed as inhibition of cyclin D1 expression after 24 hrs by Western blot analysis; format: cell-based; conditions: HCT-116
[17] = target: Epidermal growth factor receptor (Homo sapiens) (UniProt P00533); assay: Inhibition of EGFR signaling in human HCT116 cells assessed as induction of p21 WAF-1/CIP-1 expression at 5 uM after 24 hrs by Western blot analysis relative to control; format: cell-based; conditions: HCT-116
[18] = target: Epidermal growth factor receptor (Homo sapiens) (UniProt P00533); assay: Inhibition of EGFR signaling in human HCT116 cells assessed as induction of p21 WAF-1/CIP-1 expression at 10 uM after 24 hrs by Western blot analysis relative to control; format: cell-based; conditions: HCT-116
[19] = target: Epidermal growth factor receptor (Homo sapiens) (UniProt P00533); assay: Inhibition of EGFR signaling in human HCT116 cells assessed as induction of p21 WAF-1/CIP-1 expression at 20 uM after 24 hrs by Western blot analysis relative to control; format: cell-based; conditions: HCT-116
HCT-116 [20] = assay: Cell cycle arrest in human HCT116 cells assessed as accumulation at G0/G1 phase at 5 uM after 24 hrs by flow cytometry relative to control; format: functional, cell-based
Procedure, shortened: (§3)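 HCT116 or HT29 cells seeded at 4 × 10⁴ cells/ml in 6-well plates and left 24 h to attach, then exposed for 24 h in complete McCoy's 5A (5% FBS) with 0.1% DMSO final, at 5, 10 or 20 µM. Floating and trypsinized cells were pooled, PBS-washed, fixed overnight in 70% ethanol at 4 °C and stained with PI/RNase for 15 min at room temperature. Flow DNA content gave G0/G1, S and G2/M fractions as fold of control, from three independent assays.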

HT-29 [21] = assay: Cell cycle arrest in human HT-29 cells assessed as accumulation at G0/G1 phase at 5 uM after 24 hrs by flow cytometry relative to control; format: functional, cell-based; procedure, shortened: as §3
HT-29 [22] = assay: Cell cycle arrest in human HT-29 cells assessed as increase in G2/M population at 10 uM after 24 hrs by flow cytometry relative to control; format: functional; procedure, shortened: as §3
HT-29 [23] = assay: Cell cycle arrest in human HT-29 cells assessed as increase in G2/M population at 5 uM after 24 hrs by flow cytometry relative to control; format: functional; procedure, shortened: as §3
HT-29 [24] = assay: Cell cycle arrest in human HT-29 cells assessed as increase in G2/M population at 20 uM after 24 hrs by flow cytometry relative to control; format: functional; procedure, shortened: as §3
HCT-116 [25] = assay: Cell cycle arrest in human HCT116 cells assessed as increase in G2/M population at 10 uM after 24 hrs by flow cytometry relative to control; format: functional; procedure, shortened: as §3
HCT-116 [26] = assay: Cell cycle arrest in human HCT116 cells assessed as increase in G2/M population at 5 uM after 24 hrs by flow cytometry relative to control; format: functional; procedure, shortened: as §3
HCT-116 [27] = assay: Cell cycle arrest in human HCT116 cells assessed as increase in G2/M population at 20 uM after 24 hrs by flow cytometry relative to control; format: functional; procedure, shortened: as §3
HCT-116 [28] = assay: Inhibition of EGFR protein expression in human HCT116 cells after 72 hrs by Western blot analysis; format: functional, cell-based
Procedure, shortened: (§4)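 HCT116 or HT29 seeded at 8 × 10⁴ cells/ml in 15 cm dishes for 24 h, then treated for 72 h at 20 µM or at 5, 10 and 20 µM. Whole-cell lysates were made in Tris-HCl/NaCl/Triton buffer with phosphatase and protease inhibitors (pH 7.5), sonicated and cleared at 10,000g; protein was measured by BCA. Blots were blocked in 5% milk/TBST and developed by ECL. P-EGFR(Tyr1068) and total EGFR bands were normalized to β-tubulin, as means of three experiments.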

HT-29 [29] = assay: Inhibition of EGFR protein expression in human HT-29 cells after 72 hrs by Western blot analysis; format: functional, cell-based; procedure, shortened: as §4
[30] = target: Epidermal growth factor receptor (Homo sapiens) (UniProt P00533); assay: Inhibition of EGFR phosphorylation at Tyr1068 residue in human HCT116 cells after 72 hrs by Western blot analysis; format: cell-based; conditions: HCT-116; procedure, shortened: as §4
[31] = target: Epidermal growth factor receptor (Homo sapiens) (UniProt P00533); assay: Inhibition of EGFR phosphorylation at Tyr1068 residue in human HT-29 cells after 72 hrs by Western blot analysis; format: cell-based; procedure, shortened: as §4

Chain of Epidermal growth factor receptor (Homo sapiens) (P00533 whole entry): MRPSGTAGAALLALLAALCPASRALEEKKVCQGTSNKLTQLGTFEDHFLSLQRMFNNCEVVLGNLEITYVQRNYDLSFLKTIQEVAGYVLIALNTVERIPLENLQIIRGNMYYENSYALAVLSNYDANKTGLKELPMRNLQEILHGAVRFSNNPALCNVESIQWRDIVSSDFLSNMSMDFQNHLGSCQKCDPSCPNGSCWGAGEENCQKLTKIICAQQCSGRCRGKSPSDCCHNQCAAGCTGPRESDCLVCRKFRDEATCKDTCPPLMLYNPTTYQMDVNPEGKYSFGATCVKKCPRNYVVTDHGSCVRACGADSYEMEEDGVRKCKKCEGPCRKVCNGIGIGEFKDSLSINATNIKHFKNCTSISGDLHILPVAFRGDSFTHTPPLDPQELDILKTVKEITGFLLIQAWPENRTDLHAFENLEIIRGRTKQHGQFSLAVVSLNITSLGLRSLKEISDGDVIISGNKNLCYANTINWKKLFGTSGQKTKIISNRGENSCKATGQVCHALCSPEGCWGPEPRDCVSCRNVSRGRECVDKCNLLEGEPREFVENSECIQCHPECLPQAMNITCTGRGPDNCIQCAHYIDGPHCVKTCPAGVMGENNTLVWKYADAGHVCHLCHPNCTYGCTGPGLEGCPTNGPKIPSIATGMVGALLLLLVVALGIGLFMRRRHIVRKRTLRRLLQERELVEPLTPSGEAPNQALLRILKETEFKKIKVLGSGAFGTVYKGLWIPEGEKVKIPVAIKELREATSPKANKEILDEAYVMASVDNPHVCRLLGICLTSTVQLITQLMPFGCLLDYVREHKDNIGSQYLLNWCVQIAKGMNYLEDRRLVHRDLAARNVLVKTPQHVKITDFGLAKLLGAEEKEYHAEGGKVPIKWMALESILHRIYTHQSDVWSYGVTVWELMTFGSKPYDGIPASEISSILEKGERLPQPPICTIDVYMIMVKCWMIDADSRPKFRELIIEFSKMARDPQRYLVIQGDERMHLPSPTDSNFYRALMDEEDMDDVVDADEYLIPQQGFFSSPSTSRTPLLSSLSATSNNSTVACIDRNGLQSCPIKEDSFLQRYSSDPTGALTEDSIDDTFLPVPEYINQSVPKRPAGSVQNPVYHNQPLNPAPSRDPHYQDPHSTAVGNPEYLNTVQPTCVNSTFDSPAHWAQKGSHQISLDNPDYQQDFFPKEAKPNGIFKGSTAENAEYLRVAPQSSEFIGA

SMILES: COc1ccc(/C=C/c2cc(/C=C/c3ccc(OC)c(OC)c3)nc(NCCCO)n2)cc1OC
growth inhibition (GI) (HT-29 [1]): Dose-dependent effect | IC50 (HT-29 [1]): 12.8 µM | growth inhibition (GI) (HCT-116 [2]): Dose-dependent effect | IC50 (HCT-116 [2]): 9.9 µM

inhibition [12]: inactive | inhibition [13]: Dose-dependent effect | inhibition [14]: inactive | inhibition [15]: Dose-dependent effect | inhibition [16]: Dose-dependent effect | fold change (FC) [17]: 21.4 | fold change (FC) [18]: 28.6 | fold change (FC) [19]: 25.7 | inhibition [30]: Dose-dependent effect | inhibition [31]: Dose-dependent effect
SMILES: COc1ccc(/C=C/c2cc(/C=C/c3ccc(OC)c(OC)c3)nc(NCCO)n2)cc1OC
Ratio (HCT-116 [3]): 2.1 | Ratio (HCT-116 [4]): 17 | Ratio (HCT-116 [5]): 19 | Activity (HCT-116 [6]): Dose-dependent effect | Activity (HCT-116 [7]): Dose-dependent effect | Activity (HCT-116 [8]): Dose-dependent effect | Activity (HCT-116 [9]): Dose-dependent effect | Activity (HCT-116 [10]): Dose-dependent effect | Activity (HCT-116 [11]): Dose-dependent effect | Activity (HCT-116 [20]): Active | Activity (HT-29 [21]): Active | fold change (FC) (HT-29 [22]): 1.94 | fold change (FC) (HT-29 [23]): 1.86 | fold change (FC) (HT-29 [24]): 2.4 | fold change (FC) (HCT-116 [25]): 1.78 | fold change (FC) (HCT-116 [26]): 1.54 | fold change (FC) (HCT-116 [27]): 2.05 | inhibition (HCT-116 [28]): Dose-dependent effect | inhibition (HT-29 [29]): Dose-dependent effect | growth inhibition (GI) (HT-29 [1]): Dose-dependent effect | IC50 (HT-29 [1]): 7.1 µM | growth inhibition (GI) (HCT-116 [2]): Dose-dependent effect | IC50 (HCT-116 [2]): 6.2 µM

SMILES: CCCNc1nc(/C=C/c2cc(OC)c(OC)c(OC)c2)cc(/C=C/c2cc(OC)c(OC)c(OC)c2)n1
IC50 (HT-29 [1]): > 100 µM | growth inhibition (GI) (HCT-116 [2]): Dose-dependent effect | IC50 (HCT-116 [2]): 21.9 µM
